# Reference: ChEMBL document CHEMBL4725436, “Gibberellin JRA-003: A Selective Inhibitor of Nuclear Translocation of IKKα” (ACS Med Chem Lett, 2020)
# Columns and labels:
# [1] = tested on: SUD4; assay: Cytotoxicity against human SU-DHL-4 cells assessed as reduction in cell viability measured after 24 hrs by CellTiter-Glo luminescent assay; assay type: functional, cell-based; conditions: SU-DHL-4, 24 h
# Method in brief: (§1)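 High-throughput viability screen of test agents across a panel of 22 cancerous and noncancerous human cell lines. Viability was read by CellTiter-Glo luminescence.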
# [2] = Cytotoxicity against human Hs895SK cells assessed as reduction in cell viability measured after 24 hrs by CellTiter-Glo luminescent assay; assay type: cell-based; conditions: Hs 895.Sk; method in brief: as §1
# [3] = tested on: Hs-578T; assay: Cytotoxicity against human Hs-578T cells assessed as reduction in cell viability measured after 24 hrs by CellTiter-Glo luminescent assay; assay type: functional, cell-based; method in brief: as §1
# [4] = Cytotoxicity against human Hs578Bst cells assessed as reduction in cell viability measured after 24 hrs by CellTiter-Glo luminescent assay; assay type: cell-based; method in brief: as §1
# [5] = tested on: RCK8; assay: Cytotoxicity against human RC-K8 cells assessed as reduction in cell viability measured after 24 hrs by CellTiter-Glo luminescent assay; assay type: functional, cell-based; conditions: RCK8, 24 h; method in brief: as §1
# [6] = tested on: HEK-293T; assay: Cytotoxicity against human HEK293T cells assessed as reduction in cell viability measured after 24 hrs by CellTiter-Glo luminescent assay; assay type: cell-based; method in brief: as §1
# [7] = tested on: NCI-H446; assay: Cytotoxicity against human NCI-H446 cells assessed as reduction in cell viability measured after 24 hrs by CellTiter-Glo luminescent assay; assay type: functional, cell-based; conditions: NCI-H446, 24 h; method in brief: as §1
# [8] = tested on: HCC1599; assay: Cytotoxicity against human HCC1599 cells assessed as reduction in cell viability measured after 24 hrs by CellTiter-Glo luminescent assay; assay type: functional, cell-based; conditions: HCC1599, 24 h; method in brief: as §1
# [9] = tested on: CA46; assay: Cytotoxicity against human CA46 cells assessed as reduction in cell viability measured after 24 hrs by CellTiter-Glo luminescent assay; assay type: functional, cell-based; conditions: CA46, 24 h; method in brief: as §1
# [10] = Inhibition of IKKalpha/IKKbeta in human HEK293T cells transfected with firefly luciferase gene assessed as inhibition of TNF-alpha-stimulated NF-kappaB signalling preincubated for 1 hr followed by TNF alpha stimulation measured after 3 hrs by luciferase reporter gene assay; assay type: cell-based; conditions: HEK-293T
# Method in brief: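 Commercial NF-κB-driven luciferase reporter assay in HEK 293T cells stimulated with TNFα. EC50 was derived from the luminescence readout.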
# [11] = Cytotoxicity against human Hs895T cells assessed as reduction in cell viability measured after 24 hrs by CellTiter-Glo luminescent assay; assay type: functional, cell-based; method in brief: as §1
# [12] = tested on: PSN1; assay: Cytotoxicity against human PSN1 cells assessed as reduction in cell viability measured after 24 hrs by CellTiter-Glo luminescent assay; assay type: functional, cell-based; conditions: PSN1, 24 h; method in brief: as §1
# [13] = Cytotoxicity against human Hs888Lu cells assessed as reduction in cell viability measured after 24 hrs by CellTiter-Glo luminescent assay; assay type: cell-based; method in brief: as §1
SMILES,IC50 [1] [µM],IC50 [2] [µM],IC50 [3] [µM],IC50 [4] [µM],IC50 [5] [µM],IC50 [6] [µM],IC50 [7] [µM],IC50 [8] [µM],IC50 [9] [µM],EC50 [10] [µM],IC50 [11] [µM],IC50 [12] [µM],IC50 [13] [µM],EC50 [1] [µM],EC50 [5] [µM],EC50 [7] [µM],EC50 [8] [µM],EC50 [9] [µM],further results
Cc1cccc2c1[C@H](C(=O)O)[C@@]13CC(=O)[C@@](C)(CC[C@H]21)C3,> 10,> 10,> 10,> 10,> 10,> 10,> 10,> 10,> 10,> 100,> 10,> 10,> 10,,,,,,
C=C1C[C@]23C[C@@]1(O)CC[C@H]2c1cc(Br)c(O/C=C/C(=O)OC)c(C)c1[C@@H]3C(=O)OC,> 10,> 10,> 10,> 10,> 10,> 10,> 10,> 10,> 10,> 100,> 10,> 10,> 10,,,,,,
C=C1C[C@]23C[C@@]1(O)CC[C@@H]2c1cccc(C)c1[C@@H]3C(=O)OC,> 10,> 10,> 10,> 10,> 10,> 10,> 10,> 10,> 10,> 100,> 10,> 10,> 10,,,,,,
COC(=O)[C@H]1c2c(C)cccc2[C@H]2CC[C@@]3(C)C[C@]21CC3=O,> 10,> 10,> 10,> 10,> 10,> 10,> 10,> 10,> 10,> 100,> 10,> 10,> 10,,,,,,
C=C1C(=O)[C@]23C[C@@]1(O)CC[C@H]2[C@@]12C=CC(=O)[C@@](C)(C(=O)O1)[C@H]2[C@@H]3C(=O)OC,,> 10,,> 10,,,,,,1.7,> 10,> 10,> 10,< 0.04,0.072,< 0.04,0.83,0.88,EC50 [3]: 5.2 µM; EC50 [6]: 7.1 µM
C=C1[C@@H](O)[C@]23C[C@@]1(O)CC[C@H]2c1ccc(O)c(C)c1[C@@H]3C(=O)OC,> 10,> 10,> 10,> 10,> 10,> 10,> 10,> 10,> 10,> 100,> 10,> 10,> 10,,,,,,
C=C1[C@@H]2OC(=O)[C@H]3[C@@H]4[C@@]5(C)C(=O)C=C[C@@]4(OC5=O)[C@@H]4CC[C@]1(O)C[C@]234,,> 10,> 10,> 10,,> 10,,,,57,> 10,> 10,> 10,3,4.3,5.9,5.5,3.7,
C=C1C(=O)[C@@]2(C)CC[C@H]3c4cccc(C)c4[C@H](C(=O)OC)[C@@]13C2,,> 10,,,,,,,,22,> 10,> 10,> 10,0.62,0.97,2.1,1.4,2.5,EC50 [3]: 5.2 µM; EC50 [4]: 10 µM; EC50 [6]: 2.9 µM
C=C1C[C@]23C[C@@]1(O)CC[C@H]2c1ccc(O)c(C)c1[C@@H]3C(=O)OC,> 10,> 10,> 10,> 10,> 10,> 10,> 10,> 10,> 10,> 100,> 10,> 10,> 10,,,,,,
C=C1[C@@H]2OC(=O)[C@H]3c4c(C)cccc4[C@@H]4CC[C@]1(O)C[C@@]243,> 10,> 10,> 10,> 10,> 10,> 10,> 10,> 10,> 10,> 100,> 10,> 10,> 10,,,,,,
